# Screening data (PubChem)
# Compounds with a hit are over-represented: about 3.5% of the library has one in this group of screens.
# MrgX1 antag: antagonists of human MrgX1 receptor | B-score at 10 µM | MRGX1-HEK293 calcium flux, Fluo-4, BAM8-22 antagonism; active compounds read low | 310,000 compounds, 1.3% hits | Q96LB2 | AID 588676;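 active means calcium-response B-score plate-corrected more than 3 library SD below zero, starting fluorescence within 5 deviations, no agonist response on first addition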;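 further: peak minus trough fluorescence over baseline after final BAM8-22 challenge near maximal dose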
# Target sequence (Q96LB2 whole entry, looked up): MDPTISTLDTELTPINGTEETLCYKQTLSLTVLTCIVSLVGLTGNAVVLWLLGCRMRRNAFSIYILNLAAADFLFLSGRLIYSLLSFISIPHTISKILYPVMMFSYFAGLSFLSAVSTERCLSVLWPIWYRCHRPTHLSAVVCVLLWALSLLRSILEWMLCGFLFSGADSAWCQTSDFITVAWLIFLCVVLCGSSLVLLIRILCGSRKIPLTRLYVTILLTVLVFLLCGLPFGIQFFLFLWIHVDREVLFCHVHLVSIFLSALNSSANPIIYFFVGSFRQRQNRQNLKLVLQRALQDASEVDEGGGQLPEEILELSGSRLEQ
# MrgX1 agonist: agonists of human MrgX1 receptor. Q96LB2. MrgX1-HEK293 cells, Fluo-4 calcium fluorescence, agonist mode; active compounds read high. B-score at 10 µM. 310,000 compounds, 0.44% hits. AID 588627;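 active means calcium response B-score plate-corrected fluorescence ratio at least 3 library SD, with starting fluorescence B-score inside 5 SD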
#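 Material: MrgX1-expressing HEK293 cells; input: 15,000 cells per well; doses: test compound given as first of three sequential additions; schedule: overnight plating before 1 h dye loading; technique: Fluo-4 NW calcium-flux fluorescence, kinetic read; evaluation: baseline-normalised fluorescence change ratio, B-scored; control set: plate-wise positive and negative controls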
# RGS4 act: potentiators or activators of RGS4 | HEK293 M3R/inducible RGS4, carbachol calcium flux Fluo4; active compounds read low | AID 463111 | 310,000 compounds, 0.92% hits | B-score at 10 µM;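 active means B-score of the integrated calcium signal more than 4 SD below the library mean, with starting fluorescence not abnormally high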;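 further: negative B-score means reduced calcium response which marks RGS4 activation or potentiation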
#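 Detection: kinetic calcium fluorescence imaging with Fluo4-AM dye, 2 µM / Material: HEK293 cells with stable M3R and inducible RGS4 / Schedule: recording 10 s baseline at 1 Hz, 100 s post-agonist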
# MrgX1 PAM: allosterically activates human MrgX1 receptor signaling; B-score at 10 µM; Q96LB2; 310,000 compounds, 0.63% hits; MrgX1-HEK293, Fluo-4 calcium flux, FDSS; active compounds read high;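 active means plate-corrected calcium response at least 3 library SD above typical, normal starting fluorescence, not activating the receptor alone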;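 further: compound read alongside a low EC10 to EC30 dose of BAM8-22 agonist; peak minus trough fluorescence over baseline measured at the second addition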
# RGS4 block: inhibitors of human RGS4; 310,000 compounds, 0.45% hits; HEK293 M3R/RGS4 inducible, Fluo-4 calcium flux; active compounds read high; triggered by carbachol at its EC20; B-score at 10 µM; AID 463165;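 active means B-score, a plate-corrected calcium signal, over three deviations above library mean, with baseline fluorescence within five deviations of library mean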;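 further: RGS4 expression induced by doxycycline in cells with stable M3 receptor; B-score is computed from the integrated fluorescence ratio over baseline after carbachol; higher B-score means a larger calcium signal and so more RGS4 inhibition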
# Target sequence (P49798 whole entry, looked up): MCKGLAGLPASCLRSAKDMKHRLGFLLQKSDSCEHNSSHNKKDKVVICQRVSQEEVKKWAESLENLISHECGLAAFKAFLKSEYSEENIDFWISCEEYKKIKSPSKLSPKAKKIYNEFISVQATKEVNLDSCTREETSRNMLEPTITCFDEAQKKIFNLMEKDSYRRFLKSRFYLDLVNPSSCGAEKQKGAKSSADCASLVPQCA
# MrgX1 ant reconf: human MrgX1 receptor antagonism, re-confirmation screen; remaining BAM8-22 calcium response % of control (active compounds read low), % at 10 µM; MrgX1-HEK293, BAM8-22 calcium flux, Fluo-4; active compounds read low; shares compounds with MrgX1 antag; 2,300 compounds, 19% hits;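 active means remaining agonist calcium response no higher than 100% minus 3 SD of agonist-only control wells, with starting fluorescence near control levels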;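 further: agonist BAM8-22 given at a near maximal EC90 to ECmax level; peak minus minimum fluorescence divided by baseline after agonist addition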
# HEK293 Ca flux: counter-screen for MrgX1 antagonists: effect in parental HEK293 cells. shares compounds with MrgX1 antag. Fluo-4 calcium fluorescence, FDSS. 4,000 compounds, 2% hits. fluorescence ratio F(max-min)/F0 at 10 µM;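 active means duplicate-averaged calcium fluorescence ratio at least three times the standard deviation of buffer wells, a nonspecific response in parental cells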
# HEK293 Ca counter: MrgX1 allosteric activator counter-screen hit in parental HEK293 cells. 4,000 compounds, 0.4% hits. fluorescence ratio F(max-min)/F0 at 10 µM. parental HEK293 calcium flux, Fluo-4 fluorescence ratio; active compounds read high. shares compounds with MrgX1 antag;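 active means calcium fluorescence ratio, averaged over duplicates, at least 3 SD of the buffer-well ratio, meaning a nonspecific response in receptor-free cells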;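 further: untransfected parental HEK293 lacking MrgX1 used as counterscreen for MrgX1 allosteric activators; fluorescence change taken during the second addition on a kinetic imager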
# HEK293 Ca cntr2: activity in parental HEK293 cells lacking MrgX1 receptor; fluorescence ratio F(max-min)/F0 at 10 µM; Fluo-4 calcium fluorescence (FDSS); active compounds read high; shares compounds with MrgX1 antag; 4,000 compounds, 8.7% hits;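 active means calcium fluorescence ratio at least three times the spread of buffer wells, meaning a non-specific response in parental cells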
# * hit, by the source's call; i = inactive; · = not tested or not shown.
SMILES,MrgX1 antag,MrgX1 agonist,RGS4 act,MrgX1 PAM,RGS4 block,MrgX1 ant reconf,HEK293 Ca flux,HEK293 Ca counter,HEK293 Ca cntr2
CCN(CC)c1ccc2c(Cl)c(Br)c(=O)oc2c1,-14*,i,i,i,i,i,0.037*,i,i
COc1ccc(N2C(=O)CC(Sc3nc4c(cc3C#N)CCC4)C2=O)cc1 (stereo not drawn),i,i,i,i,i,·,·,·,·
COc1ccc(NS(=O)(=O)c2cccc(C(=O)NCc3ccco3)c2)cc1,-6.5*,i,i,i,i,i,i,i,55*
COc1cccc(/C=C2\CCc3ccccc3C2=O)c1,i,i,i,i,i,·,·,·,·
CCOCc1cnc(C)nc1NCC(=O)c1c(C)[nH]c2ccc(OC)cc12,-8.8*,i,i,i,i,i,i,i,i
COc1ccc(C2CC(c3ccccc3)Nc3nc(NC(=O)c4ccco4)nn32)cc1 (stereo not drawn),i,i,i,i,i,·,·,·,·
Cc1ccc(CCNC(=O)c2nnn(-c3cccc(C)c3)c2N)cc1,i,i,i,i,i,·,·,·,·
Cn1c(=O)[nH]c(=O)c2c1nc(SCc1ccccc1Cl)n2CC(N)=O,i,i,i,i,i,·,·,·,·
Brc1cccc2sc(N3CCCC3)nc12,i,i,i,i,i,·,·,·,·
COCCNC(=O)c1ccc(C)cc1C,-5.3*,i,i,i,i,73%*,i,i,i
COc1ccc2c(c1OC)C(=O)OC2Nc1nc(-c2cc3ccccc3oc2=O)cs1 (stereo not drawn),i,i,i,i,i,·,·,·,·
CC(C)(C)c1nn2cnnc2n(/N=C/c2ccc(O)cc2)c1=O,i,i,i,i,i,·,·,·,·
O=S(=O)(NCc1cn2ccsc2n1)c1cccs1,i,i,i,i,i,·,·,·,·
O=C(NC1=NCCS1)c1cccc(S(=O)(=O)N2CCc3ccccc32)c1,-4.9*,i,i,i,i,i,i,i,i
Cc1ccc(-n2c(=O)cc(N3CCCCCC3)[nH]c2=O)cc1,-7.7*,i,i,i,i,i,i,i,i
O=C(/C(=C(\O)c1ccccc1)c1ncc[nH]1)c1ccccc1,-9.7*,i,i,i,i,i,i,i,i
Cc1ccc(S(=O)(=O)Cn2nnnc2C(C(C)C)N2CCN(Cc3ccco3)CC2)cc1 (stereo not drawn),-5.7*,i,i,i,i,i,i,i,i
Cc1cccc(C)c1NC(=O)CSc1ncnc2nc[nH]c12,-4.7*,i,i,i,i,i,i,i,i
O=C(Nc1ccccc1O)C(c1ccccc1)c1ccccc1,-5.1*,i,i,i,i,76%*,i,i,i
COC(=O)C(Cc1ccccc1)N1CCS(=O)(=O)CC1 (stereo not drawn),i,i,i,i,i,·,·,·,·
O=C(CSc1n[nH]c(=O)n1C1CC1)Nc1cc(Cl)ccc1Oc1ccccc1,-8.4*,i,i,i,i,i,i,i,i
CN1CCCN(c2ncnc3scc(-c4ccc(F)cc4)c23)CC1,i,i,i,i,i,·,·,·,·
Cc1ccc(-c2nnc3n2CCCCC3)cc1,i,i,i,i,i,·,·,·,·
Cc1cc(C)n(CCCNC(=O)c2ccc3c(c2)NC(=O)CS3)n1,-8*,i,i,i,i,i,i,i,i
OC(CCN1CCCC1)(c1ccccc1)C1CCCCC1 (stereo not drawn),i,i,i,i,i,·,·,·,·
SMILES,MrgX1 antag,MrgX1 agonist,RGS4 act,MrgX1 PAM,RGS4 block,MrgX1 ant reconf,HEK293 Ca flux,HEK293 Ca counter,HEK293 Ca cntr2
Cc1cc(C(=O)N2CCCC(Nc3ccc(C(C)C)cc3)C2)nn1C (stereo not drawn),i,i,i,i,i,·,·,·,·
CC1(C)CC(=O)C2=C(C1)Nc1ccccc1S2,i,i,i,i,i,·,·,·,·
COc1ccc(CNC(=O)COc2cc3c(c4oc(=O)cc(C)c24)CCC(C)(C)O3)cc1OC,-4.7*,i,i,i,i,i,i,i,i
CCOC(=O)c1c(CN(C)C)n(-c2ccc(C)cc2)c2cc(Br)c(O)cc12,i,i,i,i,i,·,·,·,·
CC(C)C(c1nnnn1C1CCCC1)N1CCCc2ccccc21 (stereo not drawn),-6.1*,i,i,i,i,i,i,i,i
Cc1ccc(Cl)cc1N1CCN(C(=O)CN(C2CCCCC2)S(C)(=O)=O)CC1,-12*,i,i,i,i,i,i,i,i
C[C@H]1CN=C(Nc2ccccc2)N1CCCC1CCCCC1,-6.1*,i,i,i,i,i,i,i,i
Cc1cc(-c2nn(C)c(=O)c3ccccc23)ccc1CNC(=O)NC1CCCCC1,i,i,i,i,i,·,·,·,·
COc1ccccc1NC(=O)c1ccc(-n2cncn2)nc1,-5.2*,i,i,i,i,78%*,i,i,i
CCN(CC)S(=O)(=O)c1ccc(OC(C)C)nc1,-5.9*,i,i,i,i,i,i,i,i
COc1ccc(NS(=O)(=O)c2cccc(C(=O)NNC(=O)c3cccn3C)c2)cc1,i,i,i,i,i,·,·,·,·
COc1ccccc1NC(=S)NCCc1c[nH]c2ccccc12,-5.6*,i,i,i,i,i,i,i,i
COCCN1Cc2cccc(C(=O)Nc3ccc(C)cc3)c2C1=O,-7.6*,i,i,i,i,81%*,i,i,i
CCOC(=O)Cc1csc(NC(=O)c2ccc(S(=O)(=O)N3CCOCC3)cc2)n1,i,i,i,i,i,·,·,·,·
CCOc1ccc(S(=O)(=O)c2cn(C)c3cc(OC)c(OC)cc3c2=O)cc1,i,i,i,i,i,·,·,·,·
CN1CCN(C(c2ccc(Br)cc2)c2cc(Cl)c3cccnc3c2O)CC1 (stereo not drawn),-5.3*,i,i,i,i,i,i,i,i
CC(Oc1ccc(Cl)cc1Cl)C(=O)Nc1ccc(S(=O)(=O)Nc2cnc3ccccc3n2)cc1 (stereo not drawn),i,i,i,i,i,·,·,·,·
